Variants at the floor of the assay were thinned out. Some results are limits rather than exact numbers.

Here are results for 167 variants from the RNAGym collection of RNA variant scans (doi:10.1126/science.aae0568).

B1: tRNA (parent)
chain: GUUCCGUUGGCGUAAUGGUAACGCGUCUCCCUCCUAAGGAGAAGACUGCGGGUUCGAGUCCCGUACGGAACG

In the data set the parent is B1. In words: yeast fitness relative to wild type (ratio to wild type); higher = fitter; tRNA-Arg(CCU), competitive growth, 37 C, YPD. In a few lines:
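Genotype frequency changes were the basis for Darwinian fitness relative to wild type. The frequencies came from 100-nucleotide paired-end sequencing of gene amplicons from the start population and each end population of pooled yeast strains with tRNA-Arg(CCU) gene variants at the native locus. Competition ran in YPD at 37°C for 24 hours in six replicates, genotypes needed ≥ 100 starting reads, and estimates < 0.5 were set to 0.5.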
In the case of G9A U28A C60G, the yeast fitness was ≤ 0.5.

Take G9A C31G G56C C66A: the yeast fitness is ≤ 0.5. To G9A U28A A65U belongs ≤ 0.5; to G9A G12U A14U U32G U53A, ≤ 0.5; to G9C A14U C24G U35G C61G G68C, ≤ 0.5.

As for G9A C31U A40C, the yeast fitness is 1.04. Turning to G9A C31G G56C, the yeast fitness stood at 0.753. Turning to G9A U32C A43G G52A C61G, the yeast fitness was 0.63. To G9A C46U C66U belongs 1.04; to G9A C61G, 0.705; to G9C A36U A40U G44A G63A A69C, ≤ 0.5. With G9C A42C, the yeast fitness worked out at 0.684. Turning to G9A C66U, the yeast fitness is 0.898. Take G9A U28G A45C: the yeast fitness is ≤ 0.5. Regarding G9A G58U A70G, the yeast fitness was 0.984. The same measure for G9C A36C A37G U64C: ≤ 0.5; for G9A U64C: 0.985. Turning to G9A U64A, the yeast fitness came to 0.811. Turning to G9A U19C C33U A40U U59A, the yeast fitness is ≤ 0.5. For G9A U28A C62U G68A, the yeast fitness was ≤ 0.5. The same measure for G9C A37G C55G C60G: 0.524. To G9A G12U A14U belongs ≤ 0.5; to G9C A14G A70G, 0.746. The same measure for G9A G56A G67A: 0.632. For G9A G23C G39C, the yeast fitness was ≤ 0.5.

Take G9A G12A C22G A43G C46G C66U: the yeast fitness was ≤ 0.5.

As to G9A C33U G56A G67A, the yeast fitness is ≤ 0.5. To G9A U54C G56A belongs 0.661. For the variant G9A U13A U47A C60A, the yeast fitness is ≤ 0.5.

For the variant G9A G50A, the yeast fitness came out at 1. Take G9A G10A C11U: the yeast fitness is 0.668.

With G9A U32C, the yeast fitness is 0.943. For G9C A20G G50C, the yeast fitness is ≤ 0.5. Regarding G9C A43C A57U G63A, the yeast fitness was ≤ 0.5. Regarding G9C A36G C62U, the yeast fitness was ≤ 0.5. Take G9A G10A C31G G44A: the yeast fitness was ≤ 0.5. In the case of G9A C31A C46A A57G, the yeast fitness is ≤ 0.5. Regarding G9A G52C, the yeast fitness was 0.641. Consider G9A G17C G52A C55A, for which the yeast fitness is ≤ 0.5. The same measure for G9A C33G A42C C49U C55G: 0.729; for G9A U19G A45G: 0.528; for G9C: 0.853.

On to G9A G48C A70C, for which the yeast fitness came to 1.08. As to G9C A36C C55U, the yeast fitness is ≤ 0.5.

With G9C A36C C55A, the yeast fitness was 0.525. The same measure for G9C A14C C22G G52A U53A: 0.503; for G9A G12C C31A C33G A45G: 0.611; for G9A C34U C46A C61A C62U: ≤ 0.5.

With G9C A14C G18A G44C A57C, the yeast fitness is ≤ 0.5.

Consider G9A C34U G44C A45C C66G, for which the yeast fitness was ≤ 0.5. In the case of G9A C34U G44C A45C C66A, the yeast fitness was found to be 0.578. To G9C A20C C31A A57C C66A A69U belongs 0.572; to G9A C60G G67A, ≤ 0.5. For the variant G9A C49U A65U, the yeast fitness came to 0.651. G9A G39A A45G G50A A69U: the yeast fitness was determined as 0.548.

Consider G9A C33G C49A A69U, for which the yeast fitness was ≤ 0.5. Regarding G9A C34G C61U C66U, the yeast fitness was ≤ 0.5. Take G9A G39A: the yeast fitness was 0.999.

For the variant G9C A15G C27A C31G C61U, the yeast fitness is ≤ 0.5.

With G9C A20G U26C, the yeast fitness was ≤ 0.5. Regarding G9A U59A C66A, the yeast fitness was 0.55.

Consider G9A U13C C29G A69U, for which the yeast fitness came to 0.53. The same measure for G9A G44C G58A: 0.766; for G9A U32C C33G A37G G52A C55U G63A A65U: ≤ 0.5. With G9C A15C C46U, the yeast fitness was 0.592. For the variant G9C A14U G50C, the yeast fitness amounted to 0.682. With G9A G48C, the yeast fitness turned out to be 0.985. Turning to G9A G48A, the yeast fitness is 0.955.

Consider G9A G58A G67A, for which the yeast fitness turned out to be 0.959. Consider G9C A42G G52A, for which the yeast fitness is ≤ 0.5. To G9C A40C G51C U64C belongs 0.79; to G9A G12C G17A C22G C30U C34G U59G, ≤ 0.5. Turning to G9C A15U G17A A37U A45C, the yeast fitness was ≤ 0.5. The same measure for G9C A40G A42G A57U: ≤ 0.5.

In the case of G9A U28C C30U A69U, the yeast fitness was ≤ 0.5. G9A G10A C46G: the yeast fitness is ≤ 0.5.

Turning to G9C A42C C49G G68A, the yeast fitness was ≤ 0.5. For G9A C62A, the yeast fitness is 0.842.

Turning to G9A G10C G25C C33U, the yeast fitness was ≤ 0.5. For G9C A43C, the yeast fitness was found to be 0.58.

Take G9C A20U U47C: the yeast fitness is ≤ 0.5. G9A C31U C60U C62U: the yeast fitness is ≤ 0.5. On to G9A G18C G39C A69U, for which the yeast fitness is ≤ 0.5. In the case of G9A G12U A14U C31G A69U, the yeast fitness was ≤ 0.5. Take G9A G48C U53G: the yeast fitness is ≤ 0.5. As for G9C A20G U35C A36G U59A C66G, the yeast fitness is ≤ 0.5. To G9A U54G belongs 0.552; to G9A U59A A69G, 0.697; to G9A G10A G25A C31G G52A C61U, ≤ 0.5.

With G9A G38A A65U, the yeast fitness was 0.565. With G9C A14G U47C, the yeast fitness was ≤ 0.5.

On to G9A G38C G41C U54A, for which the yeast fitness was ≤ 0.5. For the variant G9A G48A A69U, the yeast fitness amounted to 1.07. To G9A G48A A69C belongs 0.87; to G9A C31A C33A, ≤ 0.5. Take G9C A14U C62G: the yeast fitness was ≤ 0.5. For the variant G9A C60G A70U, the yeast fitness came to 0.584. G9A G10C C11U U16G G41A A70G: the yeast fitness is ≤ 0.5. G9A G12U A14U C34A A65C: the yeast fitness is ≤ 0.5.

G9A G12C U13A G25A C30G C66U: the yeast fitness is ≤ 0.5. On to G9A G12C U13A G25A C30G C66A, for which the yeast fitness is ≤ 0.5. For the variant G9A U19G A37C A43U C46G G68A, the yeast fitness was ≤ 0.5. On to G9A G25C C30U, for which the yeast fitness stood at 0.679.

Take G9A U28C C49A: the yeast fitness is ≤ 0.5.

On to G9C A14G U26A U32G, for which the yeast fitness was ≤ 0.5.

Regarding G9C A42U U54C, the yeast fitness is ≤ 0.5. Consider G9A U16C A20G A42G G68U, for which the yeast fitness was ≤ 0.5. In the case of G9A G10C U19A, the yeast fitness is ≤ 0.5. As to G9A G48C G52A, the yeast fitness is ≤ 0.5.

Take G9A U28C C55G C62G: the yeast fitness is ≤ 0.5. As to G9A U28A G41C A65C G67C, the yeast fitness came to 0.579.

G9A U19C G23C: the yeast fitness is ≤ 0.5. On to G9C A15C U35C U59A G63A, for which the yeast fitness was ≤ 0.5. Consider G9A U54C C61G, for which the yeast fitness came to 0.565. G9A U16C U32G G48C: the yeast fitness is ≤ 0.5. For G9A C66G G68C, the yeast fitness came out at 0.571. To G9A G18A C24U A57C belongs ≤ 0.5. To G9A C55U A70U belongs 0.623. To G9A C55U A70G belongs 0.536; to G9C A14G C62U G63C A70C, ≤ 0.5; to G9A G39C A43C A57C, ≤ 0.5. For the variant G9A C31U C60G C61U G63A, the yeast fitness is ≤ 0.5.

Take G9C A15C U53C C55G: the yeast fitness is ≤ 0.5. The same measure for G9A U19A C49G U59C: ≤ 0.5. To G9A G25C U26G C46G A70U belongs ≤ 0.5; to G9A G41C, 0.899; to G9C A15G C33U A36C G39C C46G G51C, ≤ 0.5. To G9A G56C belongs 0.563. With G9A G12C G17A C22G C30U C34G, the yeast fitness was ≤ 0.5.

Turning to G9C A21C, the yeast fitness was 0.652. For the variant G9C A21G, the yeast fitness was 0.669. As to G9C A21U, the yeast fitness came out at 0.509. For the variant G9C A36C C61A, the yeast fitness was 0.616. As for G9A G12C A14C G23A G50C, the yeast fitness was 0.56. On to G9A G56C C61U, for which the yeast fitness is 0.603.

Regarding G9A G12C A14C G50C, the yeast fitness was 0.594.

On to G9C A14U A69G, for which the yeast fitness is ≤ 0.5.

Consider G9A U19C, for which the yeast fitness was found to be 0.983. With G9A U19A, the yeast fitness is 1.04.

Turning to G9A U19G, the yeast fitness came to 0.848. To G9C A14C A57G belongs ≤ 0.5; to G9A C34U U59C A65C A69G, ≤ 0.5; to G9A G67A, 0.883.

On to G9A G67C, for which the yeast fitness stood at 0.932.

Turning to G9A C31U, the yeast fitness stood at 0.982.

On to G9A C31A, for which the yeast fitness stood at 0.862.

As to G9A G10C A20G G25C C33U, the yeast fitness is ≤ 0.5. As to G9A G17C, the yeast fitness stood at 0.668. For G9A G44A, the yeast fitness worked out at 0.983. With G9C A21U C27U, the yeast fitness was ≤ 0.5. To G9C A21U C66A belongs 0.585. Take G9A U53C: the yeast fitness was 0.77. Take G9A G12A C27G: the yeast fitness is ≤ 0.5.

On to G9A U19C G23C U59A G68C, for which the yeast fitness was ≤ 0.5.

Take G9C A14C G44C A57U: the yeast fitness is ≤ 0.5. Turning to G9C A14C G44C A57C, the yeast fitness is 0.573. Consider G9C A15C A36U A43U, for which the yeast fitness came to 0.738. To G9A C46U belongs 0.943; to G9A C55G, 0.549; to G9A C55A, 0.707. To G9A C55U belongs 0.65; to G9A G17C C49G, ≤ 0.5. As for G9A G12C, the yeast fitness worked out at 0.943. With G9A G12A, the yeast fitness came to 0.927. G9A U28C A40C G48A: the yeast fitness was ≤ 0.5. Turning to G9A G25A C49U, the yeast fitness was 0.773.

As to G9A G52A G56U, the yeast fitness is ≤ 0.5.
